Published values from different studies.
Target: Eukaryotic elongation factor 2 kinase (EEF2K, Homo sapiens, UniProt O00418)

SMILES	effect on	action	technique	cells	concentration	endpoint	result
CC1(C)NC(=O)c2[nH]c3c(Cl)c(Cl)ccc3c2C1C#N (stereo not drawn)	thermal stability	–	DSF	–	10 µM	ΔTm	-0.3 °C
Nc1nc(NC2CCCCC2)sc1C(=O)c1ccccc1	enzyme activity	inhibitor	–	–	10 µM	remaining activity	89%
CCN1CCN(Cc2ccc(NC(=O)c3ccc(C)c(Oc4ccnc5[nH]ccc45)c3)cc2C(F)(F)F)CC1	target engagement in cells	inhibitor	chemoproteomics	A-375	0.5 µM	inhibition	0.084%
CCN(CC)c1ccc(C2=NNC(=O)CC2C)cc1[N+](=O)[O-] (stereo not drawn)	enzyme activity	inhibitor	–	–	10 µM	remaining activity	95%
C=CC(=O)Nc1cc(Nc2nccc(Nc3cc(Cl)c(F)cc3C(C)(C)O)n2)c(OC)cc1N1CC[C@@H](N(C)C)C1	enzyme activity	inhibitor	–	–	1 µM	inhibition	11%
COc1cc2nccc(Oc3ccc(NC(=O)c4c5n(n(-c6ccc(F)cc6)c4=O)CCCC5)cc3)c2cc1OC	enzyme activity	inhibitor	–	–	0.1 µM	inhibition	8%
CCN(CC)CCNC(=O)c1c(C)[nH]c(/C=C2\C(=O)Nc3ccc(F)cc32)c1C	enzyme activity	inhibitor	–	–	0.3 µM	inhibition	-15%
FC(F)(F)Oc1cccc(-c2cnc3ccc(-c4ccncc4)nn23)c1	enzyme activity	inhibitor	radiometric	–	5 µM	activity vs control	98%
Cc1cnc(NC2CCOCC2)nc1-n1cnc(C(=O)NC(CN)c2cc(F)cc(Cl)c2)c1 (stereo not drawn)	enzyme activity	inhibitor	radiometric	–	1 µM	remaining activity	108%
CCCS(=O)(=O)Nc1ccc(F)c(C(=O)c2c[nH]c3ncc(-c4ccc(Cl)cc4)cc23)c1F	enzyme activity	inhibitor	–	–	1 µM	inhibition	< 10%
CC(C)c1ccc(NC(=O)c2cccs2)c(-c2nc3ccccc3[nH]c2=O)c1	enzyme activity	inhibitor	–	–	1 µM	activity vs control	113%
Cc1cc(NC(=O)c2cccc3cc(-c4cccc5[nH]nc(N)c45)ccc23)ccc1F	enzyme activity	inhibitor	–	–	0.1 µM	activity vs control	103%
COc1cc(Nc2cnc(C#N)c(O[C@H](C)CN(C)C)n2)ncc1-c1cnn(C)c1	enzyme activity	inhibitor	radiometric	–	10 µM	remaining activity	87%
FC(F)c1nc2ccccc2n1-c1nc(N2CCOCC2)nc(N2CCOCC2)n1	enzyme activity	inhibitor	–	–	10 µM	remaining activity	96%
Cn1c2c(Cl)c(Cl)ccc2c2cc[nH]c(=O)c21	thermal stability	–	DSF	–	10 µM	ΔTm	-0.3 °C
Cc1ccc(Nc2nccc(N(C)c3ccc4c(C)n(C)nc4c3)n2)cc1S(N)(=O)=O	enzyme activity	inhibitor	–	–	0.3 µM	inhibition	-7%
Oc1cccc(-c2nc(N3CCOCC3)c3oc4ncccc4c3n2)c1	enzyme activity	inhibitor	–	–	10 µM	remaining activity	99%
Cn1c2c(c3ccc(Cl)c(Cl)c31)C(C#N)C1(CCCC1)NC2=O (stereo not drawn)	thermal stability	–	DSF	–	10 µM	ΔTm	0 °C
CNc1cc(Oc2cc(C(=O)Nc3cc(N4CCN(C)CC4)cc(C(F)(F)F)c3)ccc2C)ncn1	target engagement in cells	inhibitor	chemoproteomics	Huh-7	1 µM	inhibition	-99.1%
CNC(=O)c1cc(Oc2ccc(NC(=O)Nc3ccc(Cl)c(C(F)(F)F)c3)cc2)ccn1	enzyme activity	inhibitor	–	–	0.3 µM	inhibition	-6%
CCN1CCC2(CC1)NC(=O)c1c(c3ccc(Cl)c(Cl)c3n1C)C2C#N (racemic)	thermal stability	–	DSF	–	10 µM	ΔTm	0 °C
CC(C)(C)c1nc(-c2cccc(NS(=O)(=O)c3c(F)cccc3F)c2F)c(-c2ccnc(N)n2)s1	enzyme activity	inhibitor	radiometric	–	1 µM	remaining activity	93%
CN1CCC2(CC1)NC(=O)c1c(c3ccc(Cl)c(Cl)c3n1C)C2C#N (racemic)	thermal stability	–	DSF	–	10 µM	ΔTm	-0.1 °C
COc1cc2ncnc(Nc3ccc(Oc4ccccc4)c(C)c3C)c2cc1OC	enzyme activity	inhibitor	–	–	1 µM	inhibition	1%
